Compounds with a hit are over-represented: about 9.6% of the library has one in this group of screens.
Ba/F3 V617F tox – lowers viability of Ba/F3 cells expressing EpoR and JAK2V617F; AID 1446; ATP luminescence; 220,000 tested, 1.1% active; inhibition, % at 5.6 µM;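 active = inhibition above the campaign mean plus 3 SD over all tested compounds, cut at about 24% in these data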;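 note: cytokine-independent growth of Ba/F3 cells driven by EpoR plus mutant JAK2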
APP 5UTR inh – APP translation inhibition. AID 1285. SH-SY5Y APP 5'UTR-luciferase reporter, luminescence. 190,000 tested, 0.82% active. inhibition, % at 2 µM;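 active = inhibition above a set limit, derived from the sample mean plus 3 SD, cut at about 45% in these data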
BaF3 parental – reduces parental Ba/F3 cell viability, JAK2V617F counter-screen | CellTiter-Glo ATP luminescence | inhibition, % at 5.6 µM | 220,000 tested, 1.1% active;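 active = inhibition above a per-campaign cutoff, the mean inhibition of all tested compounds plus 3 SD, cut at about 27% in these data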
MT stabilize HCS – stabilizes microtubules in HeLa cells; 200,000 tested, 0.83% active; HeLa tubulin immunostaining HCS, 24 h; share of cells brighter than vehicle mean+2SD; % tubulin-high responders, % at 10 µM;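 active = plate Z-score above 3 for both tubulin-high and condensed-nucleus cell shares, with cell loss under 80%, at 10 µM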;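 note: anti alpha tubulin signal scored within the nucleus-defined area of each cell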
L major viab – inhibitors of Leishmania major promastigote growth; Leishmania major promastigotes, resazurin fluorescence viability; inhibition, % at 10 µM; 200,000 tested, 9% active; AID 1063; in the data active = inhibition above about 50%;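 note: promastigotes grown with compound for 44 hours at 28 °C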
b-catenin transl – beta-catenin nuclear translocation modulation; AID 1665; 190,000 tested, 0.3% active; HeLa beta-catenin nuclear translocation, immunofluorescence imaging; nuclear translocation activity, % at 5 µM;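 active = nuclear translocation activity above 50% at 5 µM, with a well cell count of 50 or more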;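 note: per-cell ratio of nuclear to cytoplasmic median beta-catenin stain intensity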
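test system = HeLa cells, endogenous beta-catenin | dosing = single 5 µM dose plus 0.02–20 µM confirmation series | times = compound treatment 24 h, 37°C, 5% CO2 | technique = beta-catenin immunofluorescence imaging with DAPI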
A number is an active result; i = inactive; nt = no result given.

SMILES | Ba/F3 V617F tox | APP 5UTR inh | BaF3 parental | MT stabilize HCS | L major viab | b-catenin transl
CCc1nc(C)cn1S(=O)(=O)c1cc(Br)ccc1OC | i | i | i | i | 67 | i
O=c1c(Cc2ccc(Cl)cc2Cl)c(O)ccn1CCCN1CCOCC1 | i | i | i | i | i | i
C=CCc1cccc(/C=C/c2cc(=O)c3ccccc3[nH]2)c1O | i | i | i | i | i | i
O=C(NC1CC2CCCC(C1)N2Cc1ccccc1)C1CCCCC1 (centres undefined) | i | i | i | i | 83.6 | i
O=C1CSC(=Nc2cc(Cl)ccc2Cl)N1 | i | i | i | i | i | nt
O=C(NCc1ccc(F)cc1)C(=O)NCC1OCCN1C(=O)c1cccs1 (centres undefined) | i | i | i | i | i | i
CC(C)OC(=O)c1c(NC(=O)Cn2cnc([N+](=O)[O-])n2)sc2c1CCCC2 | i | i | i | i | 85.0 | i
NC(=S)N/N=C/c1ccc(C(F)(F)F)cc1 | 66 | i | 35 | i | 70 | i
CN1CCN(/N=C/c2ccc(Cl)c(Cl)c2)CC1 | i | i | i | i | 97 | i
OC(CSc1ccccc1Cl)CN1CCN(c2ccccc2F)CC1 (centres undefined) | i | i | i | i | 64 | i
CCOCCCNCc1ccc(OCc2ccccc2C)c(OC)c1 | i | i | i | i | 98 | i
CN(C)c1ccc(CN(C(=O)C2COc3ccccc3O2)C2CCS(=O)(=O)C2)cc1 (centres undefined) | i | i | i | i | i | i
N#Cc1ncc(-c2ccc3c(c2)OCCOCCOCCOCCO3)nc1C#N | i | i | i | i | i | i
CCOC(=O)c1[nH]c2c(c1-c1ccccc1)C(=O)CC(c1ccccc1)C2 (centres undefined) | i | i | i | i | i | i
O=C(c1cc(-c2ccco2)nc2ccccc12)N1CCN(c2ccc(F)cc2)CC1 | i | i | i | i | 67 | i
CC1CCN(CCCOc2ccc(Br)cc2Cl)CC1 | i | i | i | i | 89.1 | i
CCOC(=O)C1(Cc2ccc(OC)cc2)CCN(C(=O)c2cc3ccccc3[nH]2)CC1 | i | i | i | i | i | i
O=S(=O)(c1ccc(-c2csc(=Nc3ccccc3)n2CCCN2CCOCC2)cc1)N1CCOCC1 | i | i | i | i | 94 | i
C/C(N)=C(/C#N)C(=O)COC(=O)c1ccc(C)c(S(=O)(=O)N2CCCCC2)c1 | i | i | i | i | i | i
O=C(NC(CO)Cc1ccc([N+](=O)[O-])cc1)C(Cl)Cl (centres undefined) | i | i | i | i | 63 | i
O=C(N/N=C/c1ccc(Br)o1)/C(=C/c1ccc([N+](=O)[O-])cc1)NC(=O)c1ccccc1 | i | i | i | i | 57 | i
O=C(COc1ccccc1)Nc1nc(-c2cccs2)cs1 | i | i | i | i | i | i
O=C(c1ccco1)N1CCN(C(=O)c2oc(=O)c3ccccc3c2-c2ccccc2)CC1 | i | i | i | i | i | i
O=C(CCN1C(=O)c2ccccc2C1=O)OCN1C(=O)c2ccccc2C1=O | i | i | i | i | i | nt
CCOc1ccc(Nc2ccc(N3C(=O)CCC3=O)cc2[N+](=O)[O-])cc1 | i | i | i | i | i | i
SMILES | Ba/F3 V617F tox | APP 5UTR inh | BaF3 parental | MT stabilize HCS | L major viab | b-catenin transl
Cc1c(N2C(=O)C(=O)/C(=C(/O)c3ccc(Br)cc3)C2c2cccnc2)c(=O)n(-c2ccccc2)n1C (centres undefined) | i | i | i | i | i | i
Cc1ccccc1C(=O)NC1CCN(Cc2nnnn2Cc2ccccc2)CC1 | i | i | i | i | i | i
CS(=O)(=O)N1CCN(CC2CC3C=CC2C3)CC1 (centres undefined) | i | i | i | i | 93 | nt
O=C(NCC(c1cccnc1)N1CCN(c2ccc(F)cc2)CC1)c1ccco1 (centres undefined) | i | i | i | i | 72 | i
COc1cc(CNCc2ccccn2)ccc1OCc1c(Cl)cccc1Cl | i | i | i | i | 100 | i
C#CC(=O)N(c1ccc(OC)cc1OC)C(C(=O)NC1CCCC1)c1cccs1 (centres undefined) | 100.9 | i | 26.6 | i | 94.2 | i
c1ccc(-c2nc(N3CCCCC3)nc3ccccc23)cc1 | i | i | i | i | i | i
CCOC(=O)C1(CC2CCCCO2)CCN(Cc2nccn2-c2cccc(C)c2)CC1 (centres undefined) | i | i | i | i | 52.5 | i
c1ccc(NCc2nc3ccccc3n2CCOc2ccccc2)cc1 | i | i | i | i | i | i
NC(=O)c1cc(C(=O)c2ccc(Cl)cc2)c[nH]1 | i | i | i | i | i | i
CC(=O)Nc1cccc(NC(=O)Nc2cccc(Cl)c2C)c1 | i | i | i | i | i | i
C=CCn1c(=O)/c(=C2/Sc3ccccc3N2CC)s/c1=C1/C(=O)NN=C1C | i | i | i | i | 97 | i

Compound activity from PubChem.
